According to ChEMBL document CHEMBL1137134, “Novel thiophenes and analogues with anthelmintic activity against Haemonchus contortus” (Bioorg Med Chem Lett, 2004):

Assays:
Type in all cases: functional, organism-based
Haemonchus contortus [1] = experiment: In vitro anthelmintic activity against Haemonchus contortus after 24 hr of incubation using larval mobility assay
Outline: (§1)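 L3 larvae (30–40/well) incubated with compound at 27 °C for 2 or 24 h, then moved to an insert whose wells have a nylon mesh (40 µm pores) under 2% low-melt agar. After 4 h more, larvae that migrated through the barrier were counted. Primary screen at 100 ppm, with >50% motility inhibition counted as active. EC50 from 2-fold serial dilutions, 200 to 0.2 µM.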

Haemonchus contortus [2] = experiment: In vitro anthelmintic activity against Haemonchus contortus after 2 hr of incubation using larval mobility assay; outline: as §1
Haemonchus contortus [3] = experiment: In vitro anthelmintic activity against Haemonchus contortus after 24 hr of incubation using larval mobility assay; NA denotes <50% inhibition of […] at 100 ppm
Outline: (§2)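 H. contortus L3 larvae (30–40/well) exposed to compound at 27 °C for 2 or 24 h, then moved to an insert with a 40 µm nylon mesh under 2% low melt agar. After a further 4 h, larvae that migrated through the barrier were counted. EC50 from 2-fold serial dilutions, 200 to 0.2 µM. Primary screen at 100 ppm, 24 h; >50% motility inhibition counted as active.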

Haemonchus contortus [4] = experiment: In vitro anthelmintic activity against Haemonchus contortus after 2 hr of incubation using larval mobility assay; NA denotes <50% inhibition of mortality at 100 ppm; outline: as §2

Row | Compound | EC50 (Haemonchus contortus [1]) [µM] | EC50 (Haemonchus contortus [2]) [µM] | EC50 (Haemonchus contortus [3]) | EC50 (Haemonchus contortus [4])
1 | CCNc1nc(-c2ccccc2)cs1 | 102 | 162 | – | –
2 | CCSc1cc(-c2cccc(C#N)c2)cs1 | 189 | > 200 | – | –
3 | CSc1nc(-c2ccc(F)cc2)cn1C | – | – | Not Active | –
4 | CSc1scc(-c2ccc(F)cc2)c1[N+](=O)[O-] | – | – | Not Active | –
5 | CCSc1scc(-c2ccc(F)cc2)c1C#N | 6 | > 200 | – | –
6 | c1ccc([C@H]2CN3CCSC3=N2)cc1 [LEVAMISOLE] | 15 | 18 | – | –
7 | CCSc1cc(-c2cccnc2)cs1 | 33 | 46 | – | –
8 | CC(=O)c1cc(-c2ccc(F)cc2)cs1 | – | – | Not Active | –
9 | CCSc1nc(-c2ccccc2)cs1 | 32 | > 200 | – | –
10 | CCSc1cc(-c2ccccc2)cs1 | – | – | Not Active | –
11 | CSc1cc(-c2ccc(F)cc2)co1 | – | – | Not Active | –
12 | CSc1nc(-c2ccccc2)cs1 | 190 | 82 | – | –
13 | CCSc1cc(-c2cccs2)cs1 | 161 | > 200 | – | –
14 | CCSc1cc(-c2ccc(F)cc2)cs1 | 12 | > 200 | – | –
15 | CSc1cccc(-c2ccc(F)cc2)c1 | – | – | Not Active | –
16 | CCSc1c(C#N)c(-c2ccc(F)cc2)cn1C | – | – | Not Active | Not Active
17 | CNc1scc(-c2ccc(F)cc2)c1C#N | – | – | Not Active | –

Row | Compound | EC50 (Haemonchus contortus [1]) [µM] | EC50 (Haemonchus contortus [2]) [µM] | EC50 (Haemonchus contortus [3]) | EC50 (Haemonchus contortus [4])
18 | CSc1scc(-c2ccc(F)cc2)c1Br | 17 | > 200 | – | –
19 | N#Cc1cscc1-c1ccc(F)cc1 | – | – | Not Active | –
20 | CCSc1cc(-c2ccc([N+](=O)[O-])cc2)cs1 | 15 | 193 | – | –
21 | CSc1ccc(-c2ccc(F)cc2)cc1C#N | – | – | Not Active | –
22 | CSc1cc(-c2ccc(F)cc2)cs1 | 68 | > 200 | – | –
23 | CSc1c(C#N)c(-c2ccc(F)cc2)cn1C | 175 | > 200 | – | –
24 | CCSc1cc(-c2ccc(F)c(F)c2)cs1 | 80 | > 200 | – | –
25 | CSc1ccc(-c2ccc(F)cc2)cc1 | – | – | Not Active | –
26 | N#Cc1c(-c2ccc(F)cc2)csc1N | – | – | Not Active | –
27 | CS(=O)(=O)c1scc(-c2ccc(F)cc2)c1C#N | – | – | Not Active | –
28 | CNc1nc(-c2ccccc2)cs1 | 65 | 46 | – | –
29 | CSc1scc(-c2ccc(F)cc2)c1C#N | 28 | > 200 | – | –
30 | CCc1cc(-c2ccc(F)cc2)cs1 | – | – | Not Active | –
31 | CSc1nc(-c2ccc(F)cc2)c[nH]1 | – | – | Not Active | –
32 | CNc1nc(-c2ccc(F)cc2)cs1 | 64 | 98 | – | –
33 | CCOc1scc(-c2ccc(F)cc2)c1C#N | – | – | Not Active | –
